Assay results published in publication PMC7482441 (Pharmacological Research, 2020).

Columns and labels:
[1] = Population PK / non-compartmental analysis of plasma Rimeporide in DMD boys; format: in vivo, human; details: for half-life: male, human, plasma, po
Summary of the method: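 Sparse plasma sampling: Day 1 pre-dose, 0.5–1, 1–2, 2.5–3.5 and ~6 h post-dose; Day 28 at 0.5–1 and ~6 h. Drug was quantified by a validated LC–MS/MS method. A 3-compartment population model with absorption and first-order elimination was fitted in NONMEM, pooled with healthy-volunteer and heart-failure data.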

SCGB3A2 = experiment: Circulating biomarker, baseline vs 4-week treatment; format: in vivo, human; details: 20 DMD patients, OLink, p-value 1.3e-5, FDR 0.001
KLK6 = experiment: as above; format: in vivo, human; details: 20 DMD patients, OLink, p-value 0.0004, FDR 0.20
[2] = test system: CK T (Creatine Kinase total); experiment: as above; format: in vivo, human; details: 20 DMD patients, Electrophoresis, p-value 0.0007, FDR 0.24
[3] = test system: CK MM (Creatine Kinase MM isoform); experiment: as above; format: in vivo, human; details: 20 DMD patients, Electrophoresis, p-value 0.0009, FDR 0.24
MB (Myoglobin) = experiment: as above; format: in vivo, human; details: 20 DMD patients, OLink, p-value 0.0036, FDR 0.79
IGFBP6 = experiment: as above; format: in vivo, human; details: 20 DMD patients, OLink, p-value 0.0044, FDR 0.89
UMX 101 hamsters = details: lifelong preventive treatment; cited from earlier work
[4] = test system: Golden Retriever muscular dystrophy (GRMD) dogs; details: treatment in a preventing setting; cited from earlier work

## [H]/N=C(\N)NC(=O)c1cc(S(C)(=O)=O)c(S(C)(=O)=O)cc1C [Rimeporide]
[1]; Cohort 1, 150 to 225 mg daily oral, Day 1, mean, N 5
  TAT (time above 500 ng/ml over 24 h): 6.6 h
[1]; Cohort 1, 150 to 225 mg daily oral, Day 28, mean, N 4
  TAT (time above 500 ng/ml over 24 h): 8.4 h
[1]; Cohort 2, 300 to 450 mg daily oral, Day 1, mean, N 5
  TAT (time above 500 ng/ml over 24 h): 17 h
[1]; Cohort 2, 300 to 450 mg daily oral, Day 28, mean, N 5
  TAT (time above 500 ng/ml over 24 h): 15 h
[1]; Cohort 3, 450 to 600 mg daily oral, Day 1, mean, N 5
  TAT (time above 500 ng/ml over 24 h): 18 h
[1]; Cohort 3, 450 to 600 mg daily oral, Day 28, mean, N 5
  TAT (time above 500 ng/ml over 24 h): 16 h
[1]; Cohort 4, 600 to 900 mg daily oral, Day 1, mean, N 5
  TAT (time above 500 ng/ml over 24 h): 19.0 h
[1]; Cohort 4, 600 to 900 mg daily oral, Day 28, mean, N 5
  TAT (time above 500 ng/ml over 24 h): 18 h
[1]; DMD patients
  dose linearity of PK: dose linear
[1]; DMD patients, repeated dosing 4 weeks
  accumulation with time: no sign of any accumulation
[1]; fed condition
  effect of fed condition on AUC24: no impact
  effect of fed condition on Cmax: decrease
[1]; in vivo
  exposure in children compared to healthy adults: slightly higher exposure than in adults
[1]; T1/2, Cohort 3, 450 to 600 mg daily oral, Day 1, mean, N 5
  half-life: 3.9 h
[1]; T1/2, Cohort 3, 450 to 600 mg daily oral, Day 28, mean, N 5
  half-life: 3.76 h
[1]; T1/2, Cohort 4, 600 to 900 mg daily oral, Day 1, mean, N 5
  half-life: 3.9 h
[1]; T1/2, Cohort 4, 600 to 900 mg daily oral, Day 28, mean, N 5
  half-life: 3.75 h
[1]; oral immediate release capsules, Days 1 and 28
  time post dose at which Cmax occurred: 1 to 2 h
SCGB3A2
  SCGB3A2: Term (TRT, linear mixed effect model, Day 28 vs Day 0): −0.5466
KLK6
  KLK6: Term (TRT, linear mixed effect model, Day 28 vs Day 0): −0.2612
[2]
  CK T: Term (TRT, linear mixed effect model, Day 28 vs Day 0): −0.3851
[3]
  CK MM: Term (TRT, linear mixed effect model, Day 28 vs Day 0): −0.3886
MB (Myoglobin)
  MB: Term (TRT, linear mixed effect model, Day 28 vs Day 0): −0.6763
IGFBP6
  IGFBP6: Term (TRT, linear mixed effect model, Day 28 vs Day 0): −0.3144
UMX 101 hamsters
  mortality: dramatic reduction in mortality
[4]
  cardioprotection: confirmed the cardioprotective role
